Tests used:
[1] = biological target: T1, Amine oxidase [flavin-containing] A (Homo sapiens, UniProt P21397); test: Inhibition of recombinant human MAOA expressed in baculovirus infected insect cell microsomes using kynuramine as substrate assessed as formation of 4-hydroxyquinoline after 20 mins by fluorescence spectrophotometry; set-up: species or system Microsome
T1 sequence (P21397 whole entry): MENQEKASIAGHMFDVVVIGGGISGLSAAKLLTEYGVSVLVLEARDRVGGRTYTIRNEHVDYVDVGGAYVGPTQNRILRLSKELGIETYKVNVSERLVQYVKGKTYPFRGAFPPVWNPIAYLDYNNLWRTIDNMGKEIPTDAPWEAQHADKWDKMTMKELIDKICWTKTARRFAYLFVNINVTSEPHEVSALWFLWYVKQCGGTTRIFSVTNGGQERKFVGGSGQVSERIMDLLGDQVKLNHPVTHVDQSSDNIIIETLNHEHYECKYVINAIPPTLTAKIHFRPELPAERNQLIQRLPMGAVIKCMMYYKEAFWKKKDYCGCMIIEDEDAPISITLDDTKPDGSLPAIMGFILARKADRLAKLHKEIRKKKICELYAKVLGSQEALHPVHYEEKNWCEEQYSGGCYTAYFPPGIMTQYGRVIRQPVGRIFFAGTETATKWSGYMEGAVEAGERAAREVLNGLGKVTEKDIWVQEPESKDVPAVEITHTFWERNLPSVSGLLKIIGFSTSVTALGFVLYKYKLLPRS

[2] = biological target: T2, Amine oxidase [flavin-containing] B (Homo sapiens, UniProt P27338); test: Inhibition of recombinant human MAOB expressed in baculovirus infected insect cell microsomes using kynuramine as substrate assessed as formation of 4-hydroxyquinoline after 20 mins by fluorescence spectrophotometry; set-up: species or system Microsome
T2 sequence (P27338 whole entry): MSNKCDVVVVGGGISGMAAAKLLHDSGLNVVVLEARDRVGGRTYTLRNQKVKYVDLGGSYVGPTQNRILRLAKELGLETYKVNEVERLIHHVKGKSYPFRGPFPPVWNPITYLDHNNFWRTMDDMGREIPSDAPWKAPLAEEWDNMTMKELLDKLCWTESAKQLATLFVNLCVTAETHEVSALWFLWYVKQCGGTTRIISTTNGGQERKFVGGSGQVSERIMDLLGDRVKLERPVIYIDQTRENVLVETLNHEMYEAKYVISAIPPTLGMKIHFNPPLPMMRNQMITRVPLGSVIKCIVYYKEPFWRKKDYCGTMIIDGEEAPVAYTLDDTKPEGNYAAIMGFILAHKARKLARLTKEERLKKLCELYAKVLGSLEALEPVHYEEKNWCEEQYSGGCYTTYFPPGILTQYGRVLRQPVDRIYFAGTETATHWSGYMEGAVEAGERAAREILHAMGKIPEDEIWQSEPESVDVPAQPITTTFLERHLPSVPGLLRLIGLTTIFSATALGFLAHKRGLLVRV

[3] = species on record: Homo sapiens; test: Selectivity index, ratio of Ki for recombinant human MAOB to Ki for recombinant human MAOA
In short: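 Recombinant human MAO-A and MAO-B in insect-cell microsomes (0.0075 mg/mL), kynuramine 45 µM (A) or 30 µM (B), inhibitor 0–100 µM, 9 concentrations, DMSO 4% final, K-phosphate 100 mM pH 7.4 isotonic with KCl, 37 °C 20 min. NaOH stop, 4-hydroxyquinoline fluorescence (ex 310/em 400 nm). Duplicate IC50 fits converted to Ki; SI = Ki(MAO-B)/Ki(MAO-A).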

[4] = biological target: T2, Amine oxidase [flavin-containing] B; test: Ratio of 8-benzyloxycaffeine IC50 to compound IC50 for recombinant human MAOB expressed in baculovirus infected insect cell microsomes; set-up: species or system Microsome
[5] = biological target: T1, Amine oxidase [flavin-containing] A; test: Competitive inhibition of human recombinant MAOA expressed in baculovirus infected insect cell microsomes using kynuramine as substrate assessed as 4-hydroxyquinoline formation per min per mg protein by Lineweaver-Burk plot analysis; set-up: species or system Microsome
[6] = biological target: T2, Amine oxidase [flavin-containing] B; test: Competitive inhibition of human recombinant MAOB expressed in baculovirus infected insect cell microsomes using kynuramine as substrate assessed as 4-hydroxyquinoline formation per min per mg protein by Lineweaver-Burk plot analysis; set-up: species or system Microsome

Ki [1] [nM]	IC50 [1] [nM]	IC50 [2] [nM]	Ki [2] [nM]	Ratio Ki [3]	Ki [5] [nM]	Ki [6] [nM]	SMILES	Ratio IC50 [4]
77100	20400	383	280	0.0036			Cn1c(=O)c2c(nc(OCCOc3ccccc3)n2C)n(C)c1=O	
460	1300	62	45	0.099			Cn1c(=O)c2c(nc(OCc3ccc(Br)cc3)n2C)n(C)c1=O	27
580	1650	166	120	0.207	1180	88	Cn1c(=O)c2c(nc(OCCOc3ccc(Br)cc3)n2C)n(C)c1=O	
26300	75200	10700	7840	0.3			Cn1c(=O)c2c(nc(Oc3ccccc3)n2C)n(C)c1=O	
24300	69300	615	450	0.019			Cn1c(=O)c2c(nc(OCCCc3ccccc3)n2C)n(C)c1=O	
5570	15900	2940	2160	0.39			Cn1c(=O)c2c(nc(OCCc3ccccc3)n2C)n(C)c1=O	
58700	168000	3770	2760	0.047			Cn1c(=O)c2c(nc(OCCOCc3ccccc3)n2C)n(C)c1=O	
470	1340	65	48	0.1			Cn1c(=O)c2c(nc(OCc3ccc(Cl)cc3)n2C)n(C)c1=O	27

Further lines, the molecule ahead of its results:

SMILES	Ki [1] [nM]	IC50 [1] [nM]	IC50 [2] [nM]	Ki [2] [nM]	Ratio Ki [3]	Ki [5] [nM]	Ki [6] [nM]	Ratio IC50 [4]
Cn1c(=O)c2c(nc(OCCOc3ccc(Cl)cc3)n2C)n(C)c1=O	640							
Cn1c(=O)c2c(nc(OCC3CCCCC3)n2C)n(C)c1=O	6450	18400	1360	1000	0.16			
Cn1c(=O)c2c(nc(OCC3CC=CCC3)n2C)n(C)c1=O (stereo not given)	4810	13800	2990	2190	0.45			
CC(C)CCOc1nc2c(c(=O)n(C)c(=O)n2C)n1C	9570	27300	14100	10300	1.08			
CC(C)CCCCOc1nc2c(c(=O)n(C)c(=O)n2C)n1C	5310	15200	381	280	0.053			
Cn1c(=O)c2c(nc(OCC3CCCC3)n2C)n(C)c1=O	7980	22800	15900	11600	1.46			

— ChEMBL document CHEMBL1806454, “8-Aryl- and alkyloxycaffeine analogues as inhibitors of monoamine oxidase” (Eur J Med Chem, 2011)
